# Rows were chosen to be rich in hits. Some 3.1% of all compounds tested hit in one or more screens of this group.
# KCNQ1 pot: potentiates or activates the human KCNQ1 potassium channel. CHO-K1 KCNQ1, thallium flux FluxOR fluorescence; active compounds read high. AID 2648. B-score at 10 µM. P51787. hit rate 0.35% among 310,000;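 active means fluorescence ratio B-score, a plate-corrected score, at least three library SD, with initial intensity B-score within 5 SD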
#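 Assay system: CHO-K1 cells stably expressing KCNQ1; Medium: assay buffer with matched DMSO; Also added: K+/Tl+ depolarizing stimulus; Dosing: single dose; Timing: dye 90 min, compound 20 min, room temperature; Measured by: kinetic FluxOR thallium fluorescence, 10-s 1-Hz baseline, 110-s post-stimulus read; Read-out: peak-minus-minimum fluorescence over initial fluorescence, negative-control normalized, B-scored.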
# hERG protect: hERG (human) protection from proarrhythmic block | Q12809 | CHO-hERG, FluxOR thallium flux, dofetilide IC70 present | activation (rescue from dofetilide block), less the hit threshold, % at 10 µM | hit rate 0.51% among 310,000;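 active means activation above the mean of controls blocked by dofetilide plus 5 SD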;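 further: thallium influx through hERG after potassium depolarization seen as dye fluorescence rise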
# KCNK3 block: human KCNK3 channel inhibition, primary screen | AID 602410 | CHO-KCNK3 thallium flux, FluxOR fluorescence; active compounds read low | hit rate 0.84% among 340,000 | B-score at 10 µM;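 active means B-score under library mean minus 4 SD, starting fluorescence ratio at most library mean plus 5 SD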;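 further: more negative B-score means stronger inhibition of thallium flux through KCNK3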
# Target sequence (O14649 whole entry, looked up): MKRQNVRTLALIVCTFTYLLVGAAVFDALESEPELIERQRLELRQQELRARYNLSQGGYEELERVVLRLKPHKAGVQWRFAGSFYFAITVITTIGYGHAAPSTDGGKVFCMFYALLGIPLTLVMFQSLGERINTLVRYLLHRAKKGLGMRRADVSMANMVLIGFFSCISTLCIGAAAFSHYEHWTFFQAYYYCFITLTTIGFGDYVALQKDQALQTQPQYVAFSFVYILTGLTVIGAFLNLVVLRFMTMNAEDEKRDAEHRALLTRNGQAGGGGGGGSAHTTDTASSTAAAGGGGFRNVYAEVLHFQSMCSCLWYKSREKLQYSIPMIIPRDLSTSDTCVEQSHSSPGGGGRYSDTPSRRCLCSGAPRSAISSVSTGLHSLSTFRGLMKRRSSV
# KCNQ1 block: blocks the human KCNQ1 potassium channel; AID 2642; CHO-K1 KCNQ1, FluxOR thallium flux fluorescence; active compounds read high; P51787; hit rate 1.3% among 310,000; B-score at 10 µM;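 active means compounds whose thallium flux B-score, printed positive for inhibition, exceeds three library SD while starting fluorescence stays within three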;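 further: channel opened by potassium depolarization with thallium stimulus after 20 min compound exposure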
# KCNK9 inh: inhibitors of human KCNK9 two-pore domain potassium channel | AID 488922 | Q9NPC2 | hit rate 1.2% among 310,000 | HEK293 KCNK9, FluxOR thallium flux fluorescence; active compounds read low | B-score at 10 µM;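 active means ratio B-score over 3 SD below the library mean, with starting fluorescence within 5 SD of its mean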;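 further: negative B-score means less thallium flux so channel inhibition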
# Target sequence (Q9NPC2 whole entry, looked up, the tested form may be a part): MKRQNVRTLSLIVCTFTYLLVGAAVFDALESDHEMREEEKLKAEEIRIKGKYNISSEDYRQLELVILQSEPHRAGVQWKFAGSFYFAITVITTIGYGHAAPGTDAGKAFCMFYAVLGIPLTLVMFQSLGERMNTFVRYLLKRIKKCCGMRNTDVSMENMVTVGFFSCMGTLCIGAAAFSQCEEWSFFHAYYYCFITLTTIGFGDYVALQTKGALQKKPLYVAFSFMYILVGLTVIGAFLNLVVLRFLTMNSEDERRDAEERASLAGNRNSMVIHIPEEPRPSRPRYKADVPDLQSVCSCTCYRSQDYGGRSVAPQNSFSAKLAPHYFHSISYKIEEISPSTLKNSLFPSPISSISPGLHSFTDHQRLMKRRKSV
# KCNQ1 block val: confirmation of human KCNQ1 potassium channel inhibitors. KCNQ1 cell line, FluxOR thallium flux fluorescence. AID 588353. hit rate 93% among 1,600. inhibition, % at 10 µM. shares compounds with KCNQ1 block;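 active means primary screen active, with duplicate mean exceeding buffer control mean plus 3 SD of buffer wells, cut at about 28% in these data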;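 further: 0% = buffer control ratio and 100% = XE991 inhibitor control ratio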
# CHO Tl flux: counter-screen for KCNQ1 inhibitors: effect in parental CHO cells; shares compounds with KCNQ1 block; parental CHO-K1, FluxOR thallium flux fluorescence ratio; active compounds read low; zero means no signal rise above baseline; fluorescence ratio (Tl flux) at 10 µM; hit rate 21% among 1,600; AID 588366;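 active means mean of duplicate thallium-flux fluorescence ratios in parental host cells more than 5 SD below the buffer control mean, cut at about 0.38 in these data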;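 further: ratio is peak minus minimum fluorescence divided by baseline fluorescence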
# KCNQ1 APC inh: human KCNQ1 inhibition validated by electrophysiology. shares compounds with KCNQ1 block. KCNQ1-CHO cells, automated patch clamp current. AID 624120. hit rate 20% among 490. calls only at 10 µM;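 active means KCNQ1 current drop exceeding 3 SD of negative control wells, seen in both duplicate runs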;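 further: steady state current during a 2 s step from -80 to +40 mV; negative values mean current inhibition and positive values mean potentiation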
# KCNQ2 spec: selectivity of KCNQ1 inhibitors: inhibition of rat KCNQ2 channel | shares compounds with KCNQ1 block | inhibition, % at 10 µM | AID 651746 | hit rate 71% among 1,600 | KCNQ2 cells, FluxOR thallium flux fluorescence;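 active means mean percent inhibition of the KCNQ2 thallium signal more than 5 SD above the buffer-only control wells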;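 further: KCNQ2 expressed in CHO cells; 0% = buffer control wells and 100% = XE-991 inhibitor control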
# KCNQ1-KCNE1 inh: human KCNQ1/KCNE1 inhibition in KCNQ1 specificity screen. shares compounds with KCNQ1 block. KCNQ1/KCNE1 cells, FluxOR thallium flux fluorescence. inhibition, % at 10 µM. hit rate 77% among 1,600. AID 652147;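 active means mean percent inhibition of duplicate wells above the buffer-only control mean plus 3 SD of those controls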;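 further: 0% = buffer only wells and 100% = XE-991 inhibitor control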
# * hit, by the source's call; i = inactive; · = no result shown; + = active, no number.
SMILES,KCNQ1 pot,hERG protect,KCNK3 block,KCNQ1 block,KCNK9 inh,KCNQ1 block val,CHO Tl flux,KCNQ2 spec,KCNQ1-KCNE1 inh,others
O=C(CC(C(=O)O)N1CCOCC1)Nc1ccc(Cl)cc1 (stereo unspecified),i,-9.5,i,i,i,·,·,·,·,
c1ccc(Nc2nc(NCC3CCCO3)c3ccccc3n2)cc1 (stereo unspecified),i,-25.6,-10.3*,12*,i,128.5*,0.402,116.3%*,150.0%*,KCNQ1 APC inh=+
O=C(CSc1ccc2nnc(-c3ccncc3)n2n1)Nc1nccs1,i,1.4,i,i,i,·,·,·,·,
Cn1nc(N)c2c(-c3ccccc3)c(C#N)c(N)nc21,i,-7.3,i,i,i,·,·,·,·,
O=c1c2ccccc2nc(SCc2cccc(F)c2)n1C1CCCC1,i,-19.4,i,7*,i,96.5*,0.487,81.3%*,113.5%*,KCNQ1 APC inh=i
COc1ccc(C2c3ccsc3CCN2C(=O)C(C)(C)C)cc1 (stereo unspecified),i,-14.4,i,8*,i,116.5*,0.374*,82.0%*,152.0%*,
CC1(C)CC2CC(C)(CN2C(=S)Nc2ccccc2)C1 (stereo unspecified),i,-10.1,i,i,i,·,·,·,·,
CCC1(c2ccccc2)NC(=O)N(CC(=O)Nc2ccc(N3CCOCC3)cc2)C1=O (stereo unspecified),·,·,i,·,·,·,·,·,·,
N#Cc1c(C(F)(F)F)cc(-c2ccc(F)cc2)[nH]c1=O,i,-6.2,i,11*,i,39.5*,0.535,i,i,
COc1ccc(C(=O)C2CCCN(Cc3cccn3-c3nccs3)C2)cc1OC (stereo unspecified),i,-15.0,i,i,i,·,·,·,·,
O=C(c1cccc(S(=O)(=O)N2CCN(c3ccc(F)cc3)CC2)c1)N1CCCC(C(F)(F)F)C1 (stereo unspecified),i,-14.1,i,6*,i,94.0*,0.484,89.0%*,64.5%*,KCNQ1 APC inh=i
Cc1cc(C)cc(-n2ccn(CC(=O)NCCc3ccccc3)c(=O)c2=O)c1,i,-3.5,i,i,i,·,·,·,·,
c1ccc(Cn2ncc3c(N4CCN(C(c5ccccc5)c5ccccc5)CC4)ncnc32)cc1,i,9.4*,i,10*,i,+,0.376*,i,i,
OCCNc1c2ccccc2nc2c(F)c(F)c(F)c(F)c12,i,-14.0,i,6*,i,84.0*,0.372*,105.0%*,101.0%*,
CC1CCCc2sc3nc(NCc4ccco4)n4ncnc4c3c21 (stereo unspecified),i,-2.9,i,8*,i,101.5*,0.46,84.3%*,146.5%*,KCNQ1 APC inh=i
COc1ccc(CCN2CC(C(=O)OCC(=O)Nc3c(C)nn(-c4ccccc4)c3C)CC2=O)cc1OC (stereo unspecified),i,-13.3,i,i,i,·,·,·,·,
COc1cccc(NC(=O)CNC(=O)N2CC(=O)Nc3ccccc32)c1,i,-5.5,i,i,i,·,·,·,·,
c1ccc(CC2CCN(c3ncnc4sccc34)CC2)cc1,i,-32.1,i,8*,i,136.5*,0.335*,89.0%*,175.5%*,
Cc1nn(-c2ccccc2)c(/N=C/c2ccccc2O)c1-c1ccccc1,i,-12.0,i,6*,i,119.0*,0.428,108.7%*,166.0%*,KCNQ1 APC inh=i
Cc1cc(NC2CCCCC2)nc(NCc2ccccc2)n1,i,-36.2,i,14*,i,182.5*,0.317*,120.3%*,168.5%*,
CC(=O)c1c(C)n(CC(=O)NCc2ccco2)c2ccccc12,i,-13.9,i,10*,i,33.0*,0.538,i,50.0%*,
Cc1ccc(-n2cccn2)c(CN2CCCC(C(=O)c3sccc3C)C2)c1 (stereo unspecified),i,-17.3,i,9*,i,72.0*,0.404,99.0%*,54.5%*,
O=c1nc(SCc2c(F)cccc2Cl)nc(-c2ccccc2)[nH]1,i,-5.7,·,i,i,·,·,·,·,
CC1CC(C)CN(S(=O)(=O)N2CCCC(C(=O)NCCc3ccccc3)C2)C1 (stereo unspecified),i,-0.7,i,i,i,·,·,·,·,
O=C(/C=C/c1cccc([N+](=O)[O-])c1)NCc1ccccc1,i,-5.6,i,i,i,·,·,·,·,
SMILES,KCNQ1 pot,hERG protect,KCNK3 block,KCNQ1 block,KCNK9 inh,KCNQ1 block val,CHO Tl flux,KCNQ2 spec,KCNQ1-KCNE1 inh,others
Cc1cccc(N2C(=O)c3cccc4c(N)ccc(c34)C2=O)c1,i,-51.3,i,23*,i,+,0.0085*,i,i,
Cc1cc(C(=O)NC2CCCc3c2cnn3-c2cccc(C)c2C)n(C)n1 (stereo unspecified),i,-19.9,i,16*,i,84.5*,0.497,60.0%*,46.5%*,
Cc1ccc(NC(=O)C2CCN(S(=O)(=O)c3ccc4c(c3)NC(=O)C(C)S4)CC2)cc1C (stereo unspecified),i,-9.6,i,8*,i,138.5*,0.48,117.0%*,128.5%*,KCNQ1 APC inh=i
O=C1OC(c2ccccc2)(c2ccc(O)cc2)c2ccccc21 (stereo unspecified),·,·,i,·,·,·,·,·,·,
Cn1cc(NC(=O)OCc2ccc(Cl)cc2)c(C(F)(F)F)n1,i,-13.8,i,i,i,·,·,·,·,
CC1CC(C)CN(CC(=O)N2CCCc3c2c(=O)oc2ccc(OCc4ccccc4)cc32)C1 (stereo unspecified),i,-14.4,i,9*,i,110.0*,0.4,100.0%*,151.0%*,
Fc1ccc2[nH]c3c(c2c1)CN(C(=S)NCc1ccccc1)CC3,i,-13.8,i,7*,i,100.5*,0.487,102.3%*,87.5%*,KCNQ1 APC inh=i
Clc1ccc(Cn2ncc3c(N4CCCC4)ncnc32)cc1,i,-4.0,i,i,i,·,·,·,·,
COc1cc(C)nc(NCc2ccccc2)n1,i,1.8,i,i,i,·,·,·,·,
CCOc1ccc(-n2c(=O)c3sccc3n(CC(=O)NC3CCCCC3)c2=O)cc1,i,-7.1,i,i,i,·,·,·,·,
COCCN(C(=O)CC1C(=O)NCCN1CC(c1ccccc1)c1ccccc1)C(C)C (stereo unspecified),i,-10.9,i,i,i,·,·,·,·,
N#CCCC(CCC#N)(CCC#N)c1cc[n+](CCc2ccccn2)cc1,i,-1.4,i,i,i,·,·,·,·,
CC1Sc2ccc(S(=O)(=O)N3CCC(C(=O)Nc4cccc(Cl)c4)CC3)cc2NC1=O (stereo unspecified),i,-9.8,i,11*,i,149.5*,0.388,129.3%*,159.5%*,
C=CCNc1cccc(Br)c1,i,-1.0,i,i,i,·,·,·,·,

# Bioassay records deposited in PubChem BioAssay by Johns Hopkins Ion Channel Center.
